Measured values taken from ChEMBL document CHEMBL1128308, “Synthesis and antiinflammatory activity of certain 5,6,7,8-tetrahydroquinolines and related compounds” (J Med Chem, 1995).

Assays:
[1] = biological target: T1, Polyunsaturated fatty acid 5-lipoxygenase (Rattus norvegicus) (UniProt P12527); test: Inhibition of 5-lipoxygenase pathway in rat polymorphonuclear assay (inhibition of 5-HETE formation)
T1 sequence (whole entry): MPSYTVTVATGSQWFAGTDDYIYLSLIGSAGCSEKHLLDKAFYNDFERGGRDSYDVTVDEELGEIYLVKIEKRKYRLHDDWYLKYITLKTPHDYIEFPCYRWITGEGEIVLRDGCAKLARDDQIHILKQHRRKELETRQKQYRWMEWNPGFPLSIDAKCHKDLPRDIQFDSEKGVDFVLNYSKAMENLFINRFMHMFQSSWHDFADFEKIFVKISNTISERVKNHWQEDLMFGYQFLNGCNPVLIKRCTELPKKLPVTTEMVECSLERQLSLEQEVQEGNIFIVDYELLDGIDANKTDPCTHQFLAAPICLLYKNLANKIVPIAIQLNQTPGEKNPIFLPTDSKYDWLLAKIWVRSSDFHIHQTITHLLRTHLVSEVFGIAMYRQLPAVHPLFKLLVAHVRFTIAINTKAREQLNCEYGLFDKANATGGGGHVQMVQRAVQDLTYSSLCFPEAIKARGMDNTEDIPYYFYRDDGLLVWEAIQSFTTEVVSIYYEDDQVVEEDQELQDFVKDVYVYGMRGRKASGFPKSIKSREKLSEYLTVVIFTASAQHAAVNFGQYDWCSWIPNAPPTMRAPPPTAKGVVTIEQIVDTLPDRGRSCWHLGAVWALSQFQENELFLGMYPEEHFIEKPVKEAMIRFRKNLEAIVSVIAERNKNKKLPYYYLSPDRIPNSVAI
Method in brief: (§1)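 Rat polymorphonuclear leucocytes at 10^7 cells/mL in HBSS (Mg2+, Ca2+, 10 mM cysteine) were preincubated with compound, added in DMSO, for 10 min at 37 °C with shaking. Radiolabeled eicosanoids (5-HETE for the 5-LO pathway, TXB2 for the CO pathway) were separated by HPLC and detected with an in-line radioactivity detector. Results are given as percent change at 10 µM or 50 µM.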

[2] = biological target: T1, Polyunsaturated fatty acid 5-lipoxygenase (Rattus norvegicus); test: Inhibition of 5-lipoxygenase pathway in rat polymorphonuclear assay, by ability to inhibit formation of LTB4 AT 10 uM
Rattus norvegicus [3] = test: Antiinflammatory activity by rat Carrageenan edema assay at 50 mg/kg peroral administration (3h edema).; assay type: functional; settings: route oral
Method in brief: (§2)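 Groups of six male Sprague-Dawley rats (150-165 g) were dosed po in 0.5% methyl cellulose. One hour later, 0.1 mL of 1% carrageenan was injected subplantar into the right hind paw. Edema was taken as the 3 h paw volume minus the zero-time volume and expressed as percent change versus vehicle; screening dose was 50 mg/kg po.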

Rattus norvegicus [4] = test: Antiinflammatory activity by rat adjuvant arthritis assay at 30 mg/kg peroral administration (uninjected paw at day 16).; settings: route oral
[5] = biological target: T1, Polyunsaturated fatty acid 5-lipoxygenase (Rattus norvegicus); test: 5-lipoxygenase Inhibitory activity against rat polymorphonuclear leucocytes using 5-HETE; method in brief: as §1
[6] = biological target: T1, Polyunsaturated fatty acid 5-lipoxygenase (Rattus norvegicus)
[7] = biological target: T1, Polyunsaturated fatty acid 5-lipoxygenase (Rattus norvegicus); remark: listed apart in the source
[8] = biological target: Cyclooxygenase (Rattus norvegicus) (UniProt P35355+Q63921)
Rattus norvegicus [9] = test: Anti-inflammatory activity by rat carrageenan edema assay. (3h edema).; assay type: functional; method in brief: as §2
Rattus norvegicus [10] = species: Rattus norvegicus; test: Anti-inflammatory activity by rat adjuvant Arthritis assay..
[11] = biological target: T1, Polyunsaturated fatty acid 5-lipoxygenase (Rattus norvegicus); test: Inhibition of 5-lipoxygenase pathway was evaluated in rat polymorphonuclear assay by compound (50 uM) ability to inhibit formation of 5-HETE; method in brief: as §1
Rattus norvegicus [12] = species: Rattus norvegicus; test: Anti-inflammatory activity by rat acute gastric irritation assay, activity is expressed as Ulcerogenic dose (UD50).; assay type: functional, Stomach
Method in brief: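 Male Sprague-Dawley rats (190-220 g) were fasted for 18 h, then given compound in 0.5% Tween 80 by gastric intubation at 1 mL/100 g, with groups of 8 scored blind. At 4 h, gastric irritation was scored 0-3: 0 none, 1 redness, 2 ≤5 lesions, 3 >5 lesions. The ulcerogenic dose is the dose at which 50% of rats had at least one lesion.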

[13] = biological target: T1, Polyunsaturated fatty acid 5-lipoxygenase (Rattus norvegicus); remark: listed apart in the source

| Structure (SMILES) | Change [1] [%] | Change [2] [%] | Change (Rattus norvegicus [3]) [%] | Change (Rattus norvegicus [4]) [%] | further results |
| --- | --- | --- | --- | --- | --- |
| Cc1ccc(C(O)c2nc3c(cc2C)CCC3)cc1 (stereo unspecified) | -45 | -43 | -3.5 | -2 | – |
| Cc1cc2c(nc1C(O)c1ccc(C(F)(F)F)cc1)CCCCC2 (stereo unspecified) | 5 | 40 | -24 | -18 | – |
| Cc1ccnc2c1CCC/C2=C/c1ccnc2ccccc12 | – | -23 | -36 | -38 | Change [5]: -5% |
| Cc1ccc(C(=O)C2CCCc3c(C)ccnc32)cc1C (stereo unspecified) | – | -53 | -25 | -28 | Change [5]: -50% |
| Cc1ccc(C(O)c2ccc3c(n2)CCCCC3)cc1 (stereo unspecified) | -28 | -25 | -26 | -33 | – |
| COc1cccc(C(O)c2nc3c(cc2C)CCCCC3)c1 (stereo unspecified) | -34 | -50 | -28 | -14 | – |
| CC(c1cc2ccccc2s1)N(O)C(N)=O (stereo unspecified) | – | – | – | – | IC50 [6]: 0.3 µM; IC50 [7]: 0.4 µM; IC50 [8]: 16 µM |
| Cc1ccc([C@@H](O)[C@@H]2CCCc3cc(C)cnc32)cc1 | -27 | -11 | -15 | -3 | – |
| Cc1ccc(C(C)(O)c2nc3c(cc2C)CCCCC3)cc1 (stereo unspecified) | -14 | -13 | 2.5 | -4 | – |
| Cc1ccc([C@@H](O)[C@@H]2CCCCc3cccnc32)cc1 | -37 | -37 | -33 | -42 | – |
| Cc1ccnc2c1CCC/C2=C/c1ccncc1 | – | -25 | -17 | -49 | Change [5]: -17% |
| Cc1ccc(C(=O)C2CCCc3c(C)ccnc32)cc1 (stereo unspecified) | – | -34 | -12 | 19 | Change [5]: -41% |
| NC1=NN(c2cccc(C(F)(F)F)c2)CC1 [BW-755C] | – | – | – | – | ED50 (Rattus norvegicus [9]): 72 mg/kg; IC50 [6]: 10 µM; IC50 [7]: 11 µM; ED50 (Rattus norvegicus [10]): 38 mg/kg |
| COc1cc(/C=C2\CCCc3c(C)ccnc32)ccc1OC(C)=O | – | – | -45 | 23 | Change [11]: -100% |
| Cc1ccc(/C=C2\c3ncc(C)cc3CCC2(C)C)cc1 | – | 86 | -48 | 8 | Change [5]: 97% |
| Cc1ccc(C(O)c2nc3c(cc2C)CCCC3)cc1 (stereo unspecified) | -44 | -23 | -12.5 | -34 | – |
| C/C(=C1/CCCc2c(C)ccnc21)c1ccc(C)cc1 | – | -18 | -15 | 0 | Change [5]: 1% |
| Cc1ccc(/C=C2\CCCc3cc(C)cnc32)cc1 | – | – | -47 | 17 | Change [11]: -28% |
| Cc1ccc(C(N)c2nc3c(cc2C)CCCCC3)cc1 (stereo unspecified) | -23 | -29 | -10 | -3 | – |
| CC(C)Cc1ccc(C(C)C(=O)O)cc1 (stereo unspecified) [IBUPROFEN] | – | – | – | – | UD50 (Rattus norvegicus [12]): 42 mg/kg; IC50 [13]: > 50 µM; IC50 [7]: > 50 µM; ED50 (Rattus norvegicus [10]): 95 mg/kg |
| COc1cc(/C=C2\CCCc3cc4ccccc4nc32)ccc1OC(C)=O | – | – | -39 | 14 | Change [11]: -100% |

| Structure (SMILES) | Change [1] [%] | Change [2] [%] | Change (Rattus norvegicus [3]) [%] | Change (Rattus norvegicus [4]) [%] | further results |
| --- | --- | --- | --- | --- | --- |
| Cc1cc2c(nc1C(O)c1ccccc1)CCCCC2 (stereo unspecified) | -29 | -4 | -45 | -45 | – |
| Cc1cc2c(nc1C(O)c1cccnc1)CCCCC2 (stereo unspecified) | -5 | 9 | -14 | 18 | – |
| COc1cc(/C=C2\CCCc3cc(C)cnc32)ccc1O | – | – | -36 | -1 | – |
| C/C(=C1\CCCc2c(C)ccnc21)c1ccc(C)cc1 | – | -22 | -15 | -14 | Change [5]: 7% |
| Cc1cnc2c(c1)CCCC2Sc1ccccc1 (stereo unspecified) | – | -39 | -21 | -27 | Change [5]: -50% |
| Cc1ccnc2c1CCC/C2=C\c1ccncc1 | – | -4 | -15 | 3 | Change [5]: 9% |
| Cc1ccc([C@H](O)[C@@H]2CCCCc3cccnc32)cc1 | -31 | -37 | -26 | -32 | – |
| Cc1cc2c(nc1C(O)c1cccs1)CCCCC2 (stereo unspecified) | 37 | 34 | -9.5 | -6 | – |
| Cc1cnc2c(c1)CCCC2S(=O)(=O)c1ccccc1 (stereo unspecified) | 0 | 6 | -22 | -2 | – |
| Cc1cnc2c(c1)CCCC2[S+]([O-])c1ccccc1 (stereo unspecified) | 50 | 13 | -25 | 13 | – |
| Cc1cc2c(nc1C(O)c1cccc(Cl)c1)CCCCC2 (stereo unspecified) | -42 | -51 | -28 | 30 | – |
| Cc1ccc([C@@H](O)[C@H]2c3ncc(C)cc3CCC2(C)C)cc1 | 27 | 8 | -19 | -39 | – |
| Cc1ccc(C(=O)c2nc3c(cc2C)CCCCC3)cc1 | -49 | -52 | -59 | -26 | – |
| Cc1ccc(S(=O)(=O)NC2CCCc3cc(C)cnc32)cc1 (stereo unspecified) | – | 2 | -33 | 77 | Change [5]: -16% |
| Cc1ccc(Cc2nc3c(cc2C)CCCCC3)cc1 | -37 | -57 | -26 | – | – |
| Cc1ccc([C@H](O)[C@@H]2CCCc3cc(C)cnc32)cc1 | -49 | -48 | -33 | 49 | – |
| COc1ccc2cc([C@H](C)C(=O)O)ccc2c1 | – | – | – | – | IC50 [6]: > 100 µM; IC50 [7]: > 100 µM; IC50 [8]: 0.1 µM |
| COC(c1ccc(C)cc1)c1nc2c(cc1C)CCCCC2 (stereo unspecified) | -10 | -12 | -9.5 | -26 | – |
| Cc1cccc(C(=O)C2CCCc3cccnc32)c1 (stereo unspecified) | – | -11 | -6 | -16 | Change [5]: 23% |
| Cc1ccc(C(O)Cc2ccc3c(n2)CCCCC3)cc1 (stereo unspecified) | -14 | -29 | -41 | 28 | – |
